According to publication PMC6226115 (Clinical and Translational Science, 2018):
“And” between values parts separate entries of the source, which are not always exact repeats. Equal values may be shown once. “Also recorded” adds a separate entry of the source.

Legend:
glycine in CSF = test: Phase I pharmacodynamics: glycine in CSF; type: in vivo, human; conditions: for E 14, increase in glycine in CSF from baseline at 14 hours: 14 h after first dose; for E 14, increase in glycine in CSF from baseline at 14 hours / E max, maximum increase in glycine in CSF from baseline / Ratio of AUECdiff, 0–14 (glycine in CSF) / E 312, increase in glycine in CSF from baseline at 312 hours: mean (SD); for E max, maximum increase in glycine in CSF from baseline / Ratio of AUECdiff, 0–14 (glycine in CSF): after first dose; for E 312, increase in glycine in CSF from baseline at 312 hours: before last dose (steady state trough)
Outline: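 Healthy male volunteers took 5, 10, 25 or 50 mg orally each morning for 14 days in sequential ascending groups. CSF was drawn by lumbar catheter: three predose samples ~30 min apart, then hourly to 14 h after the first dose. A single lumbar puncture was taken before the day-14 dose. Glycine was measured by validated HPLC-MS/MS as its Marfey's derivative and expressed as % change from baseline (mean of three predose values).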

[1] = Phase I safety and tolerability; type: in vivo, human
Outline: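 In a nonrandomised, open-label phase I study, healthy men received 5, 10, 25 or 50 mg once daily for 14 days, with CSF sampled through a lumbar catheter. Safety was scored as the number of subjects with adverse events and summarised descriptively.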

[2] = previously observed; cited from earlier work
[3] = 5 mg once daily for 14 days (n = 6)
[4] = 10 mg once daily for 14 days (n = 6)
[5] = 25 mg once daily for 14 days (n = 8)
[6] = 50 mg once daily for 14 days (n = 5)
[7] = total on-treatment, all doses (n = 25)

C[C@@H](Oc1ccc(S(C)(=O)=O)cc1C(=O)N1C[C@@H]2C[C@]2(c2cc(C(F)(F)F)on2)C1)C(F)(F)F [BI 425809]
E 14, increase in glycine in CSF from baseline at 14 hours (glycine in CSF; 5 mg, N = 6): 18.0 (32.1) %
E max, maximum increase in glycine in CSF from baseline (glycine in CSF; 5 mg, N = 6): 35.3 (26.4) %
Ratio of AUECdiff, 0–14 (glycine in CSF) (glycine in CSF; 5 mg, N = 6): 16.0 (17.4) %
E 312, increase in glycine in CSF from baseline at 312 hours (glycine in CSF; 10 mg once daily, N = 4): 57% and 57.0 (48.3) %
E 14, increase in glycine in CSF from baseline at 14 hours (glycine in CSF; 10 mg, N = 6): 39.8 (14.5) %
E max, maximum increase in glycine in CSF from baseline (glycine in CSF; 10 mg, N = 6): 62.3 (15.3) %
Ratio of AUECdiff, 0–14 (glycine in CSF) (glycine in CSF; 10 mg, N = 6): 37.0 (12.1) %
E 312, increase in glycine in CSF from baseline at 312 hours (glycine in CSF; 25 mg once daily, N = 6): 38% and 37.9 (45.8) %
E 14, increase in glycine in CSF from baseline at 14 hours (glycine in CSF; 25 mg, N = 6): 60.9 (60.7) %
Ratio of AUECdiff, 0–14 (glycine in CSF) (glycine in CSF; 25 mg, N = 6): 53.0 (30.5) %
E max, maximum increase in glycine in CSF from baseline (glycine in CSF; 25 mg, N = 8): 136 (107) %
E 312, increase in glycine in CSF from baseline at 312 hours (glycine in CSF; 50 mg once daily, N = 5): 123% and 123 (52.5) %
E 14, increase in glycine in CSF from baseline at 14 hours (glycine in CSF; 50 mg, N = 5): 50.6 (33.8) %
E max, maximum increase in glycine in CSF from baseline (glycine in CSF; 50 mg, N = 5): 91.9 (89.9) %
Ratio of AUECdiff, 0–14 (glycine in CSF) (glycine in CSF; 50 mg, N = 5): 47.0 (35.3) %
Time at which CSF glycine levels reached their maximum (glycine in CSF; healthy volunteers, single oral doses, over dose groups): 6 to 10 h
Abdominal pain, subjects with AE [1, 3]: 0 n (%)
Back pain, subjects with AE [1, 3]: 3 (50.0) n (%)
Catheter site pain, subjects with AE [1, 3]: 1 (16.7) n (%)
Diarrhea, subjects with AE [1, 3]: 0 n (%)
Dizziness, subjects with AE [1, 3]: 0 n (%)
Dry mouth, subjects with AE [1, 3]: 0 n (%)
Fatigue, subjects with AE [1, 3]: 0 n (%)
Gingivitis, subjects with AE [1, 3]: 0 n (%)
Muscle spasms, subjects with AE [1, 3]: 1 (16.7) n (%)
Musculoskeletal stiffness, subjects with AE [1, 3]: 0 n (%)
Nasopharyngitis, subjects with AE [1, 3]: 0 n (%)
Nausea, subjects with AE [1, 3]: 1 (16.7) n (%)
Neck pain, subjects with AE [1, 3]: 0 n (%)
Paraesthesia, subjects with AE [1, 3]: 1 (16.7) n (%)
Procedural headache, subjects with AE [1, 3]: 4 (66.7) n (%)
Procedural pain, subjects with AE [1, 3]: 0 n (%)
Somnolence, subjects with AE [1, 3]: 1 (16.7) n (%)
Tension headache, subjects with AE [1, 3]: 0 n (%)
Total with AEs (treatment-emergent) [1, 3]: 5 (83.3) n (%)
Upper abdominal pain, subjects with AE [1, 3]: 0 n (%)
Vomiting, subjects with AE [1, 3]: 1 (16.7) n (%)
Wound, subjects with AE [1, 3]: 0 n (%)
Abdominal pain, subjects with AE [1, 4]: 0 n (%)
Back pain, subjects with AE [1, 4]: 0 n (%)
Catheter site pain, subjects with AE [1, 4]: 0 n (%)
Diarrhea, subjects with AE [1, 4]: 0 n (%)
Dizziness, subjects with AE [1, 4]: 1 (16.7) n (%)
Dry mouth, subjects with AE [1, 4]: 0 n (%)
Fatigue, subjects with AE [1, 4]: 0 n (%)
Gingivitis, subjects with AE [1, 4]: 1 (16.7) n (%)
Muscle spasms, subjects with AE [1, 4]: 0 n (%)
Musculoskeletal stiffness, subjects with AE [1, 4]: 0 n (%)
Nasopharyngitis, subjects with AE [1, 4]: 0 n (%)
Nausea, subjects with AE [1, 4]: 2 (33.3) n (%)
Neck pain, subjects with AE [1, 4]: 1 (16.7) n (%)
Paraesthesia, subjects with AE [1, 4]: 0 n (%)
Procedural headache, subjects with AE [1, 4]: 4 (66.7) n (%)
Procedural pain, subjects with AE [1, 4]: 0 n (%)
Somnolence, subjects with AE [1, 4]: 0 n (%)
Tension headache, subjects with AE [1, 4]: 0 n (%)
Total with AEs (treatment-emergent) [1, 4]: 5 (83.3) n (%)
Upper abdominal pain, subjects with AE [1, 4]: 0 n (%)
Vomiting, subjects with AE [1, 4]: 1 (16.7) n (%)
Wound, subjects with AE [1, 4]: 1 (16.7) n (%)
Abdominal pain, subjects with AE [1, 5]: 1 (12.5) n (%)
Back pain, subjects with AE [1, 5]: 4 (50.0) n (%)
Catheter site pain, subjects with AE [1, 5]: 0 n (%)
Diarrhea, subjects with AE [1, 5]: 1 (12.5) n (%)
Dizziness, subjects with AE [1, 5]: 1 (12.5) n (%)
Dry mouth, subjects with AE [1, 5]: 1 (12.5) n (%)
Fatigue, subjects with AE [1, 5]: 1 (12.5) n (%)
Gingivitis, subjects with AE [1, 5]: 0 n (%)
Muscle spasms, subjects with AE [1, 5]: 0 n (%)
Musculoskeletal stiffness, subjects with AE [1, 5]: 1 (12.5) n (%)
Nasopharyngitis, subjects with AE [1, 5]: 0 n (%)
Nausea, subjects with AE [1, 5]: 2 (25.0) n (%)
Neck pain, subjects with AE [1, 5]: 1 (12.5) n (%)
Paraesthesia, subjects with AE [1, 5]: 0 n (%)
Procedural headache, subjects with AE [1, 5]: 5 (62.5) n (%)
Procedural pain, subjects with AE [1, 5]: 1 (12.5) n (%)
Somnolence, subjects with AE [1, 5]: 0 n (%)
Tension headache, subjects with AE [1, 5]: 1 (12.5) n (%)
Total with AEs (treatment-emergent) [1, 5]: 8 (100.0) n (%)
Upper abdominal pain, subjects with AE [1, 5]: 1 (12.5) n (%)
Vomiting, subjects with AE [1, 5]: 2 (25.0) n (%)
Wound, subjects with AE [1, 5]: 0 n (%)
Abdominal pain, subjects with AE [1, 6]: 0 n (%)
Back pain, subjects with AE [1, 6]: 1 (20.0) n (%)
Catheter site pain, subjects with AE [1, 6]: 0 n (%)
Diarrhea, subjects with AE [1, 6]: 0 n (%)
Dizziness, subjects with AE [1, 6]: 0 n (%)
Dry mouth, subjects with AE [1, 6]: 0 n (%)
Fatigue, subjects with AE [1, 6]: 1 (20.0) n (%)
Gingivitis, subjects with AE [1, 6]: 0 n (%)
Muscle spasms, subjects with AE [1, 6]: 0 n (%)
Musculoskeletal stiffness, subjects with AE [1, 6]: 0 n (%)
Nasopharyngitis, subjects with AE [1, 6]: 1 (20.0) n (%)
Nausea, subjects with AE [1, 6]: 0 n (%)
Neck pain, subjects with AE [1, 6]: 1 (20.0) n (%)
Paraesthesia, subjects with AE [1, 6]: 0 n (%)
Procedural headache, subjects with AE [1, 6]: 3 (60.0) n (%)
Procedural pain, subjects with AE [1, 6]: 0 n (%)
Somnolence, subjects with AE [1, 6]: 0 n (%)
Tension headache, subjects with AE [1, 6]: 0 n (%)
Total with AEs (treatment-emergent) [1, 6]: 4 (80.0) n (%)
Upper abdominal pain, subjects with AE [1, 6]: 0 n (%)
Vomiting, subjects with AE [1, 6]: 0 n (%)
Wound, subjects with AE [1, 6]: 0 n (%)
AEs of special interest, deaths, serious AEs on-treatment ([1]; healthy male volunteers, 5 to 50 mg for 14 days): no protocol‐specified AEs of special interest, deaths, or other serious AEs reported
Safety and tolerability (in words) ([1]; healthy male volunteers, multiple oral doses 5 to 50 mg for 14 days): safe and well tolerated; also recorded: generally well tolerated; also recorded: well tolerated, with no indication of safety concerns
Subjects reporting back pain ([1]; of the 25 subjects treated (8 subjects)): 32.0%
Subjects reporting procedural headache ([1]; of the 25 subjects treated (16 subjects)): 64.0%
Subjects reporting at least one treatment-emergent AE ([1]; of the 25 subjects treated (22 subjects)): 88.0%
Abdominal pain, subjects with AE [1, 7]: 1 (4.0) n (%)
Back pain, subjects with AE [1, 7]: 8 (32.0) n (%)
Catheter site pain, subjects with AE [1, 7]: 1 (4.0) n (%)
Diarrhea, subjects with AE [1, 7]: 1 (4.0) n (%)
Dizziness, subjects with AE [1, 7]: 2 (8.0) n (%)
Dry mouth, subjects with AE [1, 7]: 1 (4.0) n (%)
Fatigue, subjects with AE [1, 7]: 2 (8.0) n (%)
Gingivitis, subjects with AE [1, 7]: 1 (4.0) n (%)
Muscle spasms, subjects with AE [1, 7]: 1 (4.0) n (%)
Musculoskeletal stiffness, subjects with AE [1, 7]: 1 (4.0) n (%)
Nasopharyngitis, subjects with AE [1, 7]: 1 (4.0) n (%)
Nausea, subjects with AE [1, 7]: 5 (20.0) n (%)
Neck pain, subjects with AE [1, 7]: 3 (12.0) n (%)
Paraesthesia, subjects with AE [1, 7]: 1 (4.0) n (%)
Procedural headache, subjects with AE [1, 7]: 16 (64.0) n (%)
Procedural pain, subjects with AE [1, 7]: 1 (4.0) n (%)
Somnolence, subjects with AE [1, 7]: 1 (4.0) n (%)
Tension headache, subjects with AE [1, 7]: 1 (4.0) n (%)
Total with AEs (treatment-emergent) [1, 7]: 22 (88.0) n (%)
Upper abdominal pain, subjects with AE [1, 7]: 1 (4.0) n (%)
Vomiting, subjects with AE [1, 7]: 4 (16.0) n (%)
Wound, subjects with AE [1, 7]: 1 (4.0) n (%)
Subjects who discontinued due to AEs ([1]; two subjects of 25 (5-mg and 10-mg dose groups), AEs not considered drug-related): 8.0%
Attainment of steady state after administration [2]: ≤ 8 days
Half-life [2]: ~ 40 hours
